Sampled rows, rich in hits. Any-hit rate of the full collection: about 1.6%.
HKDC1 inh: HKDC1 hexokinase inhibitors, primary screen, biochemical, fluorescence, uHTS. inhibition, % at 20 µM. recombinant HKDC1, G6PDH/diaphorase resazurin coupled fluorescence. 340,000 tested, 0.16% active. Q2TB90;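 active = inhibition above about 35% when tested at 20 µM, limit read from the data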;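 also: plate controls were DMSO wells with enzyme for no effect and DMSO wells lacking enzyme for full effect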
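System: Recombinant HKDC1 hexokinase | Amount: HKDC1 at 5 µg/mL | Reagent: Glucose with 1 mM ATP | Doses: Single 20 µM dose | Incubation: Reaction time 90 min, room temperature, protected from light | Signal: Coupled resazurin fluorescence, excitation 525 nm, emission 613 nm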
PKA-R1A activ: activators of PKA-R1A holoenzyme, primary screen, biochemical, fluorescence polarization, Cy5-IP20, bovine R1A, mouse PKAc; AID 504707, 2011; activation, % at 11.4 µM; cAMP-dependent protein kinase type I-alpha regulatory subunit (Bos taurus) + …; 340,000 tested, 0.083% active; PKA-R1A dissociation; scaled: DMSO 0%, 113 µM cGMP 100%;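 active = percent activation above the mean of all tested compounds plus 3 SD, cut at about 19% in these data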;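 also: higher means more PKAc released from R1A so a rise in polarization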
PKA-R2B activ: activators of PKA-R2B holoenzyme, primary screen, biochemical, fluorescence polarization, Cy5-IP20, human. 340,000 tested, 0.079% active. activation, % at 11.4 µM. PKA-R2B holoenzyme dissociation; R2B truncated from residue 108, S112A mutant; 0% DMSO only, 100% 113 µM cGMP;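 active = activation above a cutoff set at the mean over all compounds plus 3 SD, cut at about 18% in these data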;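 also: higher means more holoenzyme dissociation and a rise in polarization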
Target sequence (P31323 whole entry, looked up, other chains not shown, the tested form may be a part): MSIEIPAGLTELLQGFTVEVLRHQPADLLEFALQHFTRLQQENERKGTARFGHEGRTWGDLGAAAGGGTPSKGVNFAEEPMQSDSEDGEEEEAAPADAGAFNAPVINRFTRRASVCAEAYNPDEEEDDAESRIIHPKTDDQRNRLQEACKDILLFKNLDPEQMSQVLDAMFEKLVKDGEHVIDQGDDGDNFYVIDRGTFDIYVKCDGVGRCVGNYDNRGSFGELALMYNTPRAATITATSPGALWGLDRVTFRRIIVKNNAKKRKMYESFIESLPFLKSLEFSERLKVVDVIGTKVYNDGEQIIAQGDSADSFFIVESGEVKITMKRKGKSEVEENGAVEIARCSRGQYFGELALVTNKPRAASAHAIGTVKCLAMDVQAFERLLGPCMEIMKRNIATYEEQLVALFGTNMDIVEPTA
PfGluPho inh: PfG6PD enzyme inhibitors, primary screen, biochemical, fluorescence intensity, uHTS | AID 504690, 2011 | 350,000 tested, 0.78% active | PfGluPho enzyme, NADPH resazurin-diaphorase fluorescence | inhibition, % at 20 µM;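 active = inhibition reaching at least a set limit at 20 µM in the primary screen, cut at about 59% in these data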;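 also: 0% = DMSO wells with substrate and 100% = DMSO wells lacking glucose-6-phosphate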
T cell modulator: modulators of CD8 T cell-vesicle binding, primary screen, mouse 2C CD8+ T cells, flow cytometry; 2C CD8+ T cell-vesicle binding; stronger effect = lower value; 330,000 tested, 0.068% active; response (vesicle binding), % at 7 µM;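 active = response, share of CD8 T cells binding vesicles, and their 90th percentile fluorescence all below set limits, cut at about 80% in these data, passing the limit was not always enough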;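 also: values below 100% mean blocked vesicle binding to the CD8+ T cells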
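Material: murine 2C transgenic CD8+ T lymphocytes / Also added: QL9-peptide-loaded Drosophila micro-vesicles bearing Ld, ICAM-1 and B7-1 / Schedule: binding step 1.5 h, 37 °C, antibody labelling 20 min, ice / Signal: flow cytometry, PE anti-B7-1 (FL2) versus Alexa647 anti-CD8 (FL8), PFA-fixed / Evaluation: percent CD8+ FL2 mean versus row control / Benchmarks: naked versus QL9-loaded vesicles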
ATG4B inh: ATG4B protease inhibitors, primary screen, biochemical, fluorescence, uHTS. Cysteine protease ATG4B (Homo sapiens), Q9Y4P1. inhibition, % at 8.33 µM. ATG4B cleavage of LC3-PLA2, NBD-HPC fluorescence, 1 h. 340,000 tested, 0.51% active. AID 504462, 2011; in the data active = inhibition above about 40%
HKDC1 act conf: HKDC1 hexokinase activators, confirmation, biochemical, single concentration; 740 tested, 14% active; recombinant HKDC1, G6PDH/diaphorase resazurin fluorescence; stronger effect = lower value; shares compounds with HKDC1 inh; inhibition, % at 20 µM; AID 504708, 2011;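 active = inhibition at or below a set negative limit, negative inhibition meaning the enzyme was activated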
The depositor's hits bear a star; i = inactive; / = not tested or not shown.

SMILES	HKDC1 inh	PKA-R1A activ	PKA-R2B activ	PfGluPho inh	T cell modulator	ATG4B inh	HKDC1 act conf
Oc1ccc(O)c(Cc2nc3ccccc3s2)c1	45*	-11	-5	17	105	5	37
CCn1c(=O)n(CC)c2cc(N3CCCC3)c(NC(=O)c3ccccc3OC)cc21	-37	-6	-2	7	323	-14	-20
CC1(C)CC(=O)C=C(c2ccc(-c3ccccc3)cc2)C1	-1	5	4	-1	410	-4	/
COCCCN1C(=O)C(CC(=O)NCC2CCCCC2)CC(C(=O)N(C)C)=C1C (stereo not drawn)	/	-3	6	-8	/	/	/
O=C(CCl)N(c1ccc(Cl)cc1)c1c[nH]c2ccccc12	41*	-3	6	18	426	-3	6
COc1ccc(C)cc1-n1c(C)cc(C=O)c1C	0	-2	-10	18	128	-7	/
O=C(NC(=S)NNC(=O)c1ccccc1O)c1ccco1	-44	-7	-2	-33	274	-3	15
c1ccc2oc(C3=NNC(=NC4CC4)SC3)cc2c1	-47	1	-6	23	181	-9	-24
O=C(N/N=C/c1cccnc1)c1cc(-c2ccc(Br)cc2)nc2ccccc12	-1	10	7	0	202	1	/
Oc1ccc(/C=N/Nc2ncc(Br)cn2)c(O)c1	39*	1	-14	5	621	1	45
Oc1ccccc1N1CCN(c2ccc3ccccc3n2)CC1	3	-5	-17	4	326	17	/
O=C(O)c1ccc2c(c1)C(=O)N(c1cccc(-c3nc4ccccc4s3)c1)C2=O	34	-12	-5	-25	133	9	-11
CCCc1nc2oc3c(NCCOCCO)ncnc3c2c2c1COC(C)(C)C2	39*	-4	0	44	294	-9	42
CC(=O)Nc1cccc(NC(=O)CSc2n[nH]c(-c3ccccc3)n2)c1	3	-11	-6	-1	397	2	/
COc1cc(C)c(C(=O)Oc2cc(C)c(C(=O)O)c(O)c2C)c(O)c1C	1	-4	6	6	376	-9	/
COc1ccc(-c2nc3c(c(=O)n(C)c(=O)n3C)n2CC2CC(c3ccccc3)=NO2)cc1OC (stereo not drawn)	-48	-13	-13	-51	421	-10	-33*
Cc1ccc(S(=O)(=O)N(C(=O)c2ccco2)c2cc3sc(=O)oc3c3ccccc23)cc1	37*	-3	-2	54	i	-8	-5
O=C(OCc1cn([C@H]2C[C@H](c3ccccc3)N(Cc3cccs3)C[C@@H]2O)nn1)c1ccccc1	/	4	1	7	/	/	/
Cc1ccc(NC(=O)CSc2nnc(-c3cccnc3)s2)cc1	-6	0	-1	34	174	-3	/
COC(=O)[C@H]1C[C@@]2(O)CN(S(=O)(=O)c3ccc(C)cc3)C[C@@]2(OC(=O)NC2CCCC2)C[C@H]1C(=O)OC	/	0	-2	10	/	/	/
O=C(/C=C/c1ccc(Br)cc1)NC(=S)Nc1ccc(S(=O)(=O)Nc2nccs2)cc1	30	5	8	3	177	37	40
